Measurements published in article PMC8378355 (BMJ Open Diabetes Research & Care, 2021).

Legend:
insulin receptor (IR) = insulin receptor (IR) (Homo sapiens, UniProt P06213); experiment: IR affinity relative to HI; format: binding
primary rat adipocytes = experiment: Lipogenesis in rat adipocytes; format: cell-based; conditions: HSA 0.1%, n=4
Human IGF-1R = Human IGF-1R (Homo sapiens, UniProt P08069); experiment: Human IGF-1R binding, competition scintillation proximity assay; conditions: HSA 0%, n=4
L6-hIR cells [1] = experiment: Glycogen synthesis in rat L6-hIR cells; format: cell-based; conditions: HSA 0.1%, n=4
Outline: (§1)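 L6-hIR cells are a rat skeletal myoblast L6 line stably transfected with the A isoform of human IR. MCF-7 is a human mammary adenocarcinoma line.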

[2] = tested on: individuals with type 2 diabetes; experiment: Clinical pharmacology trial: safety assessments; format: in vivo, human
Outline: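 Dose-escalation trial in type 2 diabetes. Three sequential cohorts received once-weekly s.c. thigh injections at 12, 20 or 24 nmol/kg with once-daily placebo for 5 weeks. Safety covered adverse events, hypoglycemic episodes, injection site reactions, vital signs, physical examination, clinical laboratory tests and ECG. An internal safety group reviewed blinded interim data before each escalation.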

[3] = Clinical pharmacology trial: pharmacokinetics, total serum insulin icodec; format: in vivo, human
Outline: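 Randomized, double-blind, double-dummy, active-controlled, multiple-dose escalation trial in adults aged 18–64 with type 2 diabetes on insulin (HbA1c ≤9.0%). Participants received once-weekly s.c. thigh injections at 12, 20 or 24 nmol/kg (one dose per cohort) for 5 weeks, at ~20:00. Total serum test compound (free plus albumin-bound) was measured by a specific assay at prespecified times, from predose to 36 days after the last dose.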

Human IR-A = Human IR-A (Homo sapiens, UniProt P06213); experiment: Human IR-A binding, competition scintillation proximity assay; conditions: n=3
[4] = biological target: human insulin receptors (hIRs) (Homo sapiens, UniProt P06213); experiment: IR phosphorylation in CHO-hIR cells; format: cell-based
COLO-205 cells = experiment: DNA synthesis; format: cell-based, human; conditions: HSA 0%, n=3
Human IR-B = Human IR-B (Homo sapiens, UniProt P06213); experiment: Human IR-B binding, competition scintillation proximity assay; conditions: n=3
MCF-7 cells [5] = experiment: DNA synthesis; format: cell-based, human; conditions: HSA 0%, n=4
L6-hIR cells [6] = experiment: DNA synthesis; format: cell-based, rat; conditions: HSA 0%, n=5
protein kinase B (AKT) = experiment: Phospho-AKT in CHO-hIR cells; format: cell-based, Chinese Hamster; conditions: read-out: EC50 (nM) Mean (95% CI), Phospho-AKT in CHO-hIR cells; HSA 0.1%, n=3
HMEC cells = experiment: DNA synthesis; format: cell-based, human; conditions: HSA 0%, n=7
MCF-7 cells [7] = experiment: Glycogen synthesis in human MCF-7 cells; format: cell-based; conditions: HSA 0%, n=5
Outline: as §1

rat hepatocytes = experiment: Glycogen accumulation in rat hepatocytes; format: cell-based; conditions: for EC50: read-out: EC50 (nM) Mean (95% CI), Glycogen accumulation in rat hepatocytes, n=7, geometric mean
Outline: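 Hepatocytes are isolated from rat by two-step collagenase perfusion. […] Determine cellular glycogen as glucose released after amyloglucosidase digestion.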

[8] = tested on: extracellular-regulated kinase (ERK); experiment: Phospho-ERK in CHO-hIR cells; format: cell-based, Chinese Hamster; conditions: HSA 0.1%, n=3; for EC50: read-out: EC50 (nM) Mean (95% CI), Phospho-ERK in CHO-hIR cells

Chain of Human IGF-1R (P08069 31-736 limits assumed): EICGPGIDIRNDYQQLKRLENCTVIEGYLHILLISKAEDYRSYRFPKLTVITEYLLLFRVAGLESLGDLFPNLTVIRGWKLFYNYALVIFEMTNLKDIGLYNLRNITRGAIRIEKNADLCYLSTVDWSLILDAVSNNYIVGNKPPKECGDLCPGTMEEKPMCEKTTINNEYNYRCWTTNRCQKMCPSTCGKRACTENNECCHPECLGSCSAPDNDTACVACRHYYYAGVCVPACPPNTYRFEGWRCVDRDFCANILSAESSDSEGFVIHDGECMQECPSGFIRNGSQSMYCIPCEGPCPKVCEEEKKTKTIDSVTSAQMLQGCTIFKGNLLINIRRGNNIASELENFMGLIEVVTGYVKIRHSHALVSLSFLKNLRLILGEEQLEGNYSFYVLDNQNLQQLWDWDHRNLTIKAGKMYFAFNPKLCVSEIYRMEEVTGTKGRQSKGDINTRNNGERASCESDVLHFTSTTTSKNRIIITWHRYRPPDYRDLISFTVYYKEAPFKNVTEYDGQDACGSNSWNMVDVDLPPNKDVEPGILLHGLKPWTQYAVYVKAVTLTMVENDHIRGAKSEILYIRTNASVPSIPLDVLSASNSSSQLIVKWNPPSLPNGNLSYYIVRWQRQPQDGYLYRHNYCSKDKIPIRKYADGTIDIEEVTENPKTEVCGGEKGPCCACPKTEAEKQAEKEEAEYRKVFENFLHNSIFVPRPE
Chain of Human IGF-1R (P08069 741-1367 partner limits assumed): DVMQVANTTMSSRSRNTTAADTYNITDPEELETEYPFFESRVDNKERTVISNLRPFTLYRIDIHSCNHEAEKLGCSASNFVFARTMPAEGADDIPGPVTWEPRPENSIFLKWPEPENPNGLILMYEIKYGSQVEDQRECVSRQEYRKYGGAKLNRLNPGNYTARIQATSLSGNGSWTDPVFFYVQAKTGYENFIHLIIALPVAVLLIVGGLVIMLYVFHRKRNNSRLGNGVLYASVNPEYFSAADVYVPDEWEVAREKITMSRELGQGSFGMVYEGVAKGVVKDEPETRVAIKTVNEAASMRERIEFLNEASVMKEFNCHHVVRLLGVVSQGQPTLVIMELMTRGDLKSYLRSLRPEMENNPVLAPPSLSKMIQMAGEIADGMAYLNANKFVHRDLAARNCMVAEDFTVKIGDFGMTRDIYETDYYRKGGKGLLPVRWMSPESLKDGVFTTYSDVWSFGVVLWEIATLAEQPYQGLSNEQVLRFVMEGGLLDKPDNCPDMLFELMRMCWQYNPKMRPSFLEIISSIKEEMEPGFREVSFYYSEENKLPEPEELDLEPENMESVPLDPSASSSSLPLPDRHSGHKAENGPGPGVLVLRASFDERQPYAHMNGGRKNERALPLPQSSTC

desB30: human insulin with the threonine in position B30 deleted
influence on the IR affinity (insulin receptor (IR); deletion of threonine in position B30 of HI): no influence

insulin icodec
EC50 (%) Insulin icodec relative to human insulin Mean (95% CI), Lipogenesis in rat adipocytes (primary rat adipocytes): 0.029% | IC50 (%) Insulin icodec relative to human insulin Mean (95% CI), Human IGF-1R binding (Human IGF-1R): 0.14% | EC50 (%) Insulin icodec relative to human insulin Mean (95% CI), Glycogen synthesis in rat L6-hIR cells (L6-hIR cells [1]): 0.52% | adverse events, number of events ([2]; 12 nmol/kg once weekly, n=13): 33 events | adverse events, number of individuals with events ([2]; 12 nmol/kg once weekly, n=13): 13 individuals | adverse events, number of events ([2]; 20 nmol/kg once weekly, n=13): 19 events | adverse events, number of individuals with events ([2]; 20 nmol/kg once weekly, n=13): 9 individuals | adverse events, number of events ([2]; 24 nmol/kg once weekly, n=12): 23 events | adverse events, number of individuals with events ([2]; 24 nmol/kg once weekly, n=12): 9 individuals | serious or severe adverse events, severe hypoglycemic episodes, injection site reactions or clinically significant findings in vital signs, physical examination, clinical laboratory assessments or ECG ([2]; 12, 20, 24 nmol/kg once weekly for 5 weeks): No serious or severe adverse events | tolerability ([2]; 12, 20, 24 nmol/kg once weekly for 5 weeks, type 2 diabetes): well tolerated | time to maximum concentration (median tmax) ([3]; type 2 diabetes, once-weekly s.c. dosing): 16 h | maximum serum concentration at steady state ([3]; week 5 of once-weekly dosing): < 500 nmol/L | IC50 (%) Insulin icodec relative to human insulin Mean (95% CI), Human IR-A binding (Human IR-A; HSA 0%): 0.50% | IC50 (%) Insulin icodec relative to human insulin Mean (95% CI), Human IR-A binding (Human IR-A; HSA 1.5%): 0.03% | agonism at IRs (activation of IRs and downstream AKT and ERK) ([4]; CHO-hIR cells, 0.1% HSA, in a similar manner as HI): full agonist | EC50 (%) Insulin icodec relative to human insulin Mean (95% CI), IR phosphorylation in CHO-hIR cells ([4]; HSA 0.1%, n=3): 0.21% | EC50 (%) Insulin icodec relative to human insulin Mean (95% CI), DNA synthesis in human COLO-205 cells (COLO-205 cells): 2.0% | IC50 (%) Insulin icodec relative to human insulin Mean (95% CI), Human IR-B binding (Human IR-B; HSA 0%): 0.78% | IC50 (%) Insulin icodec relative to human insulin Mean (95% CI), Human IR-B binding (Human IR-B; HSA 1.5%): 0.03% | EC50 (%) Insulin icodec relative to human insulin Mean (95% CI), DNA synthesis in human MCF-7 cells (MCF-7 cells [5]): 0.5% | EC50 (%) Insulin icodec relative to human insulin Mean (95% CI), DNA synthesis in rat L6-hIR cells (L6-hIR cells [6]): 0.6% | EC50 (protein kinase B (AKT)): 245 nM | EC50 (%) Insulin icodec relative to human insulin Mean (95% CI), DNA synthesis in human HMEC cells (HMEC cells): 0.2% | EC50 (%) Insulin icodec relative to human insulin Mean (95% CI), Glycogen synthesis in human MCF-7 cells (MCF-7 cells [7]): 0.26% | EC50 (%) Insulin icodec relative to human insulin Mean (95% CI), Glycogen accumulation in rat hepatocytes (rat hepatocytes; HSA 0%, n=7): 4.3% | EC50 (%) Insulin icodec relative to human insulin Mean (95% CI), Glycogen accumulation in rat hepatocytes (rat hepatocytes; HSA 0.1%, n=8): 0.24% | EC50 (rat hepatocytes; HSA 0%): 6.4 nM | EC50 (%) Insulin icodec relative to human insulin Mean (95% CI), Phospho-ERK in CHO-hIR cells [8]: 0.39% | EC50 [8]: 271 nM

B16H: individual amino acid substitution TyrB16His in human insulin
IR affinity relative to HI (insulin receptor (IR); relative to HI): 22%

human insulin [reference compound]
EC50 (protein kinase B (AKT)): 0.15 nM | EC50 (rat hepatocytes; HSA 0%): 0.28 nM | EC50 [8]: 1.02 nM
